Experimental data reported in ChEMBL document CHEMBL1152414, “Synthesis, antimalarial activity and cytotoxicity of substituted 3,6-diphenyl-[1,2,4,5]tetraoxanes” (Bioorg Med Chem, 2009).
pIC50: −log10 of the molar value.

Experiments:
Plasmodium falciparum [1] = test: Antimalarial activity after 72 hrs against chloroquine-resistant Plasmodium falciparum W2 by Malstat LDH activity; assay type: functional, organism-based; conditions: W2, 72 h
In short: (§1)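 P. falciparum (D6 or W2) infected red cell suspension at 2% parasitemia and 2% hematocrit in RPMI 1640 with 10% human serum and amikacin, added to serially diluted samples. Incubated 72 h at 37 °C under 90% N2/5% O2/5% CO2. Parasite LDH read with Malstat reagent and NBT/PES, acetic acid stop, 650 nm. IC50 taken from dose-response curves; artemisinin and chloroquine run as controls.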

Vero [2] = test: Cytotoxicity against african green monkey Vero cells upto 16.72 uM after 48 hrs by neutral red assay; assay type: cell-based; conditions: chlorocebus sabaeus
In short: (§2)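 Vero monkey kidney cells seeded at 25,000 cells/well and grown 24 h, then exposed to samples at several concentrations for 48 h. Viable cells counted by Neutral Red uptake. IC50 taken from dose-response curves; doxorubicin run as positive control.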

Plasmodium falciparum [3] = test: Antimalarial activity after 72 hrs against chloroquine-sensitive Plasmodium falciparum D6 by Malstat LDH activity; assay type: functional, organism-based; conditions: D6, 72 h; in short: as §1
[4] = Selectivity index, ratio of IC50 for african green monkey (Cercopithecus aethiops) Vero cells to IC50 for chloroquine-sensitive Plasmodium falciparum D6; assay type: toxicity, cell-based; conditions: read-out: Ratio IC50
In short: (§3)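 Selectivity index is Vero cytotoxicity IC50 (Neutral Red, 48 h) divided by P. falciparum D6 or W2 IC50 (parasite LDH, 72 h).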

[5] = Selectivity index, ratio of IC50 for african green monkey (Cercopithecus aethiops) Vero cells to IC50 for chloroquine-resistant Plasmodium falciparum W2; assay type: toxicity, cell-based; conditions: read-out: Ratio IC50; in short: as §3
KB = test: Cytotoxicity human KB cells upto 30 uM after 48 hrs by neutral red assay; assay type: cell-based
Vero [6] = test: Cytotoxicity against african green monkey Vero cells upto 30 uM after 48 hrs by neutral red assay; assay type: cell-based; conditions: chlorocebus sabaeus; in short: as §2
SK-MEL = test: Cytotoxicity human SK-MEL cells upto 30 uM after 48 hrs by neutral red assay; assay type: cell-based
BT-549 = test: Cytotoxicity human BT549 cells upto 30 uM after 48 hrs by neutral red assay; assay type: cell-based; conditions: bt-549, 48 h
SK-OV-3 = test: Cytotoxicity human SKOV3 cells upto 30 uM after 48 hrs by neutral red assay; assay type: cell-based; conditions: sk-ov-3, 48 h
[7] = Cytotoxicity pig LLC-PK11 cells upto 30 uM after 48 hrs by neutral red assay; assay type: cell-based, Sus scrofa; conditions: llc-pk11, 48 h

With `CC(C)(C)c1ccc(C2OOC(c3ccc(C(C)(C)C)cc3)OO2)cc1` (stereo not drawn) the pIC50 (Plasmodium falciparum [1]) was 5.41, the Activity (Vero [2]) was “Non-toxic” and the pIC50 (Plasmodium falciparum [3]) was 5.66. For the same compound, the selectivity ratio [4] was over 6.1 and the selectivity ratio [5] was over 3.4.

For `Cc1ccc(C2OOC(c3ccc(C(C)C)cc3)OO2)cc1` (stereo not drawn), the pIC50 (Plasmodium falciparum [1]) was 6.11, the Activity (Vero [2]) was “Non-toxic” and the pIC50 (Plasmodium falciparum [3]) was 6.23. For the same compound, the selectivity ratio [4] was over 26.4 and the selectivity ratio [5] was over 20.9.

With `CCCc1ccc(C2OOC(c3ccc(CCC)cc3)OO2)cc1` (stereo not drawn) the pIC50 (Plasmodium falciparum [1]) was 6.12, the Activity (KB) was “Non-toxic” and the Activity (Vero [2]) was “Non-toxic”. The pIC50 (Plasmodium falciparum [3]) was 6.21, the selectivity ratio [4] was over 23.8 and the Activity (Vero [6]) was “Non-toxic”. For the same compound, the Activity (SK-MEL) was “Non-toxic”, the selectivity ratio [5] was over 19 and the Activity (BT-549) was “Non-toxic”. The Activity (SK-OV-3) was “Non-toxic” and the Activity [7] was “Non-toxic”.

In the case of `CCCCc1ccc(C2OOC(c3ccc(CCCC)cc3)OO2)cc1` (stereo not drawn), the pIC50 (Plasmodium falciparum [1]) was 5.32, the Activity (Vero [2]) was “Non-toxic” and the pIC50 (Plasmodium falciparum [3]) was 5.44. It also gave a selectivity ratio [4] of over 3.7 and a selectivity ratio [5] of over 2.8.

With `CCc1ccc(C2OOC(c3ccc(C)cc3)OO2)cc1` (stereo not drawn) the pIC50 (Plasmodium falciparum [1]) was 6.35, the Activity (Vero [2]) was “Non-toxic” and the pIC50 (Plasmodium falciparum [3]) was 6.42. For the same compound, the selectivity ratio [4] was over 43.6 and the selectivity ratio [5] was over 36.7.

For `Cc1ccc(C2OOC(c3ccc(C(C)(C)C)cc3)OO2)cc1` (stereo not drawn), the pIC50 (Plasmodium falciparum [1]) was 6.10, the Activity (Vero [2]) was “Non-toxic” and the pIC50 (Plasmodium falciparum [3]) was 6.22. It also gave a selectivity ratio [4] of over 25.1 and a selectivity ratio [5] of over 19.

In the case of `COc1ccc(C2OOC(c3ccc(C)cc3)OO2)cc1` (stereo not drawn), the pIC50 (Plasmodium falciparum [1]) was 5.97, the Activity (Vero [2]) was “Non-toxic” and the pIC50 (Plasmodium falciparum [3]) was 6.12. It also gave a selectivity ratio [4] of over 21.6 and a selectivity ratio [5] of over 15.4.

With `CC(C)c1ccc(C2OOC(c3ccc(C(C)C)cc3)OO2)cc1` (stereo not drawn) the pIC50 (Plasmodium falciparum [1]) was 5.99, the Activity (KB) was “Non-toxic” and the Activity (Vero [2]) was “Non-toxic”. For the same compound, the pIC50 (Plasmodium falciparum [3]) was 6.17, the selectivity ratio [4] was over 21.6 and the Activity (Vero [6]) was “Non-toxic”. The Activity (SK-MEL) was “Non-toxic”, the selectivity ratio [5] was over 14 and the Activity (BT-549) was “Non-toxic”. For the same compound, the Activity (SK-OV-3) was “Non-toxic” and the Activity [7] was “Non-toxic”.

For `CCc1ccc(C2OOC(c3ccc(CC)cc3)OO2)cc1` (stereo not drawn), the Activity (KB) was “Non-toxic”, the Activity (Vero [2]) was “Non-toxic” and the pIC50 (Plasmodium falciparum [3]) was 6.00. For the same compound, the selectivity ratio [4] was over 15.9, the Activity (Vero [6]) was “Non-toxic” and the Activity (SK-MEL) was “Non-toxic”. For the same compound, the selectivity ratio [5] was over 15.9, the Activity (BT-549) was “Non-toxic” and the Activity (SK-OV-3) was “Non-toxic”. The Activity [7] was “Non-toxic”.

For `Cc1ccc(C2OOC(c3ccccc3C)OO2)cc1` (stereo not drawn), the pIC50 (Plasmodium falciparum [1]) was 5.66, the Activity (Vero [2]) was “Non-toxic” and the pIC50 (Plasmodium falciparum [3]) was 5.52. For the same compound, the selectivity ratio [4] was over 5.7 and the selectivity ratio [5] was over 7.9.

In the case of `Cc1cccc(C2OOC(c3ccccc3C)OO2)c1` (stereo not drawn), the pIC50 (Plasmodium falciparum [1]) was 5.87, the Activity (Vero [2]) was “Non-toxic” and the pIC50 (Plasmodium falciparum [3]) was 5.99. For the same compound, the selectivity ratio [4] was over 17 and the selectivity ratio [5] was over 12.9.

In the case of `COc1ccc(C2OOC(c3ccc(C(C)C)cc3)OO2)cc1` (stereo not drawn), the pIC50 (Plasmodium falciparum [1]) was 5.24, the Activity (Vero [2]) was “Non-toxic” and the pIC50 (Plasmodium falciparum [3]) was 5.10. For the same compound, the selectivity ratio [4] was over 1.9 and the selectivity ratio [5] was over 2.6.

In the case of `CCc1ccc(C2OOC(c3ccc(C(C)(C)C)cc3)OO2)cc1` (stereo not drawn), the pIC50 (Plasmodium falciparum [1]) was 5.44, the Activity (Vero [2]) was “Non-toxic” and the pIC50 (Plasmodium falciparum [3]) was 5.26. It also gave a selectivity ratio [4] of over 2.6 and a selectivity ratio [5] of over 4.

With `CCCc1ccc(C2OOC(c3ccc(C)cc3)OO2)cc1` (stereo not drawn) the pIC50 (Plasmodium falciparum [1]) was 5.97, the Activity (Vero [2]) was “Non-toxic” and the pIC50 (Plasmodium falciparum [3]) was 5.70. The selectivity ratio [4] was over 7.9 and the selectivity ratio [5] was over 14.9.

With `Cc1ccc(C2OOC(c3ccc(C=O)cc3)OO2)cc1` (stereo not drawn) the Activity (Vero [2]) was “Non-toxic”.

In the case of `CCCc1ccc(C2OOC(c3ccc(OC)cc3)OO2)cc1` (stereo not drawn), the pIC50 (Plasmodium falciparum [1]) was 6.18, the Activity (Vero [2]) was “Non-toxic” and the pIC50 (Plasmodium falciparum [3]) was 6.03. It also gave a selectivity ratio [4] of over 15.8 and a selectivity ratio [5] of over 22.7.

In the case of `CCCc1ccc(C2OOC(c3ccc(C(C)C)cc3)OO2)cc1` (stereo not drawn), the pIC50 (Plasmodium falciparum [1]) was 6.10, the Activity (Vero [2]) was “Non-toxic” and the pIC50 (Plasmodium falciparum [3]) was 6.02. The selectivity ratio [4] was over 15.4 and the selectivity ratio [5] was over 18.3.

In the case of `CCc1ccc(C2OOC(c3cccc(C)c3)OO2)cc1` (stereo not drawn), the pIC50 (Plasmodium falciparum [1]) was 6.25, the Activity (Vero [2]) was “Non-toxic” and the pIC50 (Plasmodium falciparum [3]) was 6.46. It also gave a selectivity ratio [4] of over 47.6 and a selectivity ratio [5] of over 29.8.

For `CCc1ccc(C2OOC(c3ccc(C(C)C)cc3)OO2)cc1` (stereo not drawn), the pIC50 (Plasmodium falciparum [1]) was 6.24, the Activity (Vero [2]) was “Non-toxic” and the pIC50 (Plasmodium falciparum [3]) was 6.35. For the same compound, the selectivity ratio [4] was over 34 and the selectivity ratio [5] was over 26.4.

In the case of `Cc1ccc(C2OOC(c3ccccc3)OO2)cc1` (stereo not drawn), the pIC50 (Plasmodium falciparum [1]) was 5.97, the Activity (Vero [2]) was “Non-toxic” and the pIC50 (Plasmodium falciparum [3]) was 6.03. The selectivity ratio [4] was over 19.8 and the selectivity ratio [5] was over 17.

With `COc1ccc(C2OOC(c3cccc(C)c3)OO2)cc1` (stereo not drawn) the pIC50 (Plasmodium falciparum [1]) was 6.21, the Activity (Vero [2]) was “Non-toxic” and the pIC50 (Plasmodium falciparum [3]) was 6.38. For the same compound, the selectivity ratio [4] was over 39.7 and the selectivity ratio [5] was over 26.4.

For `Cc1ccc(C2OOC(c3cccc(C)c3)OO2)cc1` (stereo not drawn), the pIC50 (Plasmodium falciparum [1]) was 5.99, the Activity (Vero [2]) was “Non-toxic” and the pIC50 (Plasmodium falciparum [3]) was 6.17. For the same compound, the selectivity ratio [4] was over 25.1 and the selectivity ratio [5] was over 17.

In the case of `Cc1cccc(C2OOC(c3ccccc3)OO2)c1` (stereo not drawn), the pIC50 (Plasmodium falciparum [1]) was 6.34, the Activity (Vero [2]) was “Non-toxic” and the pIC50 (Plasmodium falciparum [3]) was 6.30. The selectivity ratio [4] was over 36.8 and the selectivity ratio [5] was over 39.7.

In the case of `CCCc1ccc(C2OOC(c3ccc(C(C)(C)C)cc3)OO2)cc1` (stereo not drawn), the pIC50 (Plasmodium falciparum [1]) was 5.58, the Activity (Vero [2]) was “Non-toxic” and the pIC50 (Plasmodium falciparum [3]) was 5.39. For the same compound, the selectivity ratio [4] was over 3.4 and the selectivity ratio [5] was over 5.3.

For `COc1ccc(C2OOC(c3ccc(C(C)(C)C)cc3)OO2)cc1` (stereo not drawn), the pIC50 (Plasmodium falciparum [1]) was 6.19, the Activity (Vero [2]) was “Non-toxic” and the pIC50 (Plasmodium falciparum [3]) was 6.27. For the same compound, the selectivity ratio [4] was over 26.4 and the selectivity ratio [5] was over 22.7.

In the case of `CC(C)c1ccc(C2OOC(c3ccc(C(C)(C)C)cc3)OO2)cc1` (stereo not drawn), the pIC50 (Plasmodium falciparum [1]) was 5.03, the Activity (Vero [2]) was “Non-toxic” and the pIC50 (Plasmodium falciparum [3]) was 4.86. For the same compound, the selectivity ratio [4] was over 1 and the selectivity ratio [5] was over 1.5.

With `C[C@@H]1CC[C@H]2[C@@H](C)C(=O)O[C@@H]3O[C@@]4(C)CC[C@@H]1[C@]32OO4` [ARTEMISININ] the pIC50 (Plasmodium falciparum [1]) was 7.82, the Activity (Vero [2]) was “Non-toxic” and the selectivity ratio [4] was over 476. It also gave a selectivity ratio [5] of over 1400.

With `CCN(CC)CCCC(C)Nc1ccnc2cc(Cl)ccc12` (stereo not drawn) [CHLOROQUINE] the Activity (Vero [2]) was “Non-toxic”.
